According to ChEMBL document CHEMBL1121845, “Synthesis and antitumor activity of cysteinyl-3,4-dihydroxyphenylalanines and related compounds” (1981):

What was measured:
[1] = tested on: Don; assay: Growth inhibition of Don-6 cell lines at 1.0 mM concentration; assay type: functional; settings: Cricetulus griseus
Method in brief: (§1)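 YT-nu (human neuroblastoma) or Don-6 (Chinese hamster fibroblast) cells in McCoy's 5A with 15% FCS, attached 24 h. Washed, then exposed 1 h at 37 °C to drug at 1 or 0.1 mM in Hanks' BSS. Grown 48 h more in medium, trypsinized and Coulter-counted. % growth inhibition relative to parallel drug-free controls.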

[2] = tested on: YT-NU; assay: Growth inhibition of YT-nu cell lines at 1.0 mM concentration; assay type: functional; settings: Homo sapiens; method in brief: as §1
[3] = tested on: YT-nu neuroblastoma (Homo sapiens); assay: Compound was tested for growth inhibition of YT-nu cell lines at 0.1 mM concentration
[4] = tested on: Don-6 fibroblast (Cricetulus griseus); assay: Compound was tested for growth inhibition of Don-6 cell lines at 0.1 mM concentration
[5] = tested on: Mus musculus; assay: Compound was tested for antitumor activity against the L1210 leukemia in mice at dose of 500(mg/kg)/day intraperitoneally per day; assay type: functional
Method in brief: (§2)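 L1210 leukemia: young C57BL/6 × DBA/2 F1 male mice, about 20 g, 10 per group, inoculated ip with 1 × 10^6 leukemia cells on day 0. Drug given in 0.9% NaCl ip once daily for 7 days starting day 1. Read-out is %T/C = median survival time of treated/control × 100; weight change averaged between days 1 and 5.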

[6] = tested on: Mus musculus; assay: Compound was tested for antitumor activity against the L1210 leukemia in mice at dose of 1000 mg/kg/day intraperitoneally per day; assay type: functional; settings: route intraperitoneal
[7] = tested on: Mus musculus; assay: Compound was tested for antitumor activity against the B-16 melanoma in mice at dose of 1000 mg/kg/day intraperitoneally per day; assay type: functional; settings: route intraperitoneal
[8] = tested on: Mus musculus; assay: Compound was tested for antitumor activity against the B-16 melanoma in mice at dose of 500(mg/kg)/day intraperitoneally per day; assay type: functional
Method in brief: as §2, with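 “B-16 melanoma: young” for “L1210 leukemia: young”, “with 5” for “with 1”, “10^6 melanoma” for “10^6 leukemia”, “for 12” for “for 7”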

[9] = tested on: Mus musculus; assay: Compound was tested for antitumor activity against the L1210 leukemia in mice at dose of 500 mg/kg intraperitoneally per day; assay type: functional; settings: route intraperitoneal; method in brief: as §2
[10] = tested on: Don; assay: Compound was tested for growth inhibition of Don-6 cell lines at 0.1 mM concentration; assay type: functional; settings: Cricetulus griseus; method in brief: as §1
[11] = tested on: Mus musculus; assay: Compound was tested for antitumor activity against the L1210 leukemia in mice at dose of 400(mg/kg)/day intraperitoneally per day; assay type: functional; method in brief: as §2
[12] = tested on: Mus musculus; assay: Compound was tested for antitumor activity against the L1210 leukemia in mice at dose of 800(mg/kg)/day intraperitoneally per day; assay type: functional; method in brief: as §2
[13] = tested on: Mus musculus; assay: Compound was tested for antitumor activity against the B-16 melanoma in mice at dose of 400(mg/kg)/day intraperitoneally per day; assay type: functional
Method in brief: as §2, with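 “B-16 melanoma: young” for “L1210 leukemia: young”, “with 5” for “with 1”, “10^6 melanoma” for “10^6 leukemia”, “for 12” for “for 7”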

[14] = tested on: Mus musculus; assay: Compound was tested for antitumor activity against the B-16 melanoma in mice at dose of 800(mg/kg)/day intraperitoneally per day; assay type: functional
Method in brief: as §2, with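 “B-16 melanoma: young” for “L1210 leukemia: young”, “with 5” for “with 1”, “10^6 melanoma” for “10^6 leukemia”, “for 12” for “for 7”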

[15] = tested on: YT-NU; assay: Compound was tested for growth inhibition of YT-nu cell lines at 0.1 mM concentration; assay type: functional; settings: Homo sapiens; method in brief: as §1
[16] = tested on: Mus musculus; assay: Compound was tested for antitumor activity against the L1210 leukemia in mice at dose of 300(mg/kg)/day intraperitoneally per day; assay type: functional; method in brief: as §2
[17] = tested on: Mus musculus; assay: Compound was tested for antitumor activity against the B-16 melanoma in mice at dose of 300(mg/kg)/day intraperitoneally per day; assay type: functional
Method in brief: as §2, with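 “B-16 melanoma: young” for “L1210 leukemia: young”, “with 5” for “with 1”, “10^6 melanoma” for “10^6 leukemia”, “for 12” for “for 7”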

[18] = tested on: Mus musculus; assay: Compound was tested for antitumor activity against the L1210 leukemia in mice at dose of 100(mg/kg)/day intraperitoneally per day; assay type: functional
Method in brief: (§3)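 Male C57BL/6 × DBA/2 F1 mice, about 20 g, 10 per group, inoculated ip with 1 × 10^6 L1210 cells on day 0. From day 1, drug in 0.9% NaCl given ip once daily for 7 days. Weight change recorded between days 1 and 5. Activity expressed as %T/C = median survival time of treated over control × 100.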

[19] = tested on: Mus musculus; assay: Compound was tested for antitumor activity against the B-16 melanoma in mice at dose of 100(mg/kg)/day intraperitoneally per day; assay type: functional
Method in brief: as §2, with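 “B-16 melanoma: young” for “L1210 leukemia: young”, “with 5” for “with 1”, “10^6 melanoma” for “10^6 leukemia”, “for 12” for “for 7”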

[20] = tested on: Mus musculus; assay: Compound was tested for antitumor activity against the L1210 leukemia in mice at dose of 250 mg/kg intraperitoneally per day; assay type: functional; settings: route intraperitoneal; method in brief: as §2
[21] = tested on: Mus musculus; assay: Compound was tested for antitumor activity against the L1210 leukemia in mice at dose of 150(mg/kg)/day intraperitoneally per day; assay type: functional; method in brief: as §3

NC(CSc1ccccc1O)C(=O)O (centres undefined)
inhibition at 1000 µM [1]: 5% | inhibition at 1000 µM [2]: 51%

Cc1ccc(O)c(O)c1
inhibition at 1000 µM [1]: 76% | inhibition at 1000 µM [2]: 93% | inhibition at 100 µM [3]: 48% | inhibition at 100 µM [4]: 33%

NC(CSc1cc(CC(N)C(=O)O)cc(O)c1O)C(=O)O (centres undefined)
inhibition at 1000 µM [1]: 11% | T/C [5]: 131% | T/C [6]: 150% | Weight change [6]: 1.7 g | T/C [7]: 127% | Weight change [7]: 2.1 g | T/C [8]: 108% | Weight change [8]: 2.6 g | inhibition at 1000 µM [2]: 59% | Weight change [9]: 1.7 g

NC(CSc1nc(CC(N)C(=O)O)c[nH]1)C(=O)O (centres undefined)
inhibition at 1000 µM [1]: 0% | inhibition at 1000 µM [2]: 7%

NC(CSc1cc(O)c(O)cc1CC(N)C(=O)O)C(=O)O (centres undefined)
inhibition at 1000 µM [1]: 41% | inhibition at 1000 µM [2]: 61%

Cc1cc(O)c(O)c(SCC(N)C(=O)O)c1 (centres undefined)
inhibition at 100 µM [10]: 25% | inhibition at 1000 µM [1]: 82% | T/C [11]: 143% | Weight change [11]: 1.6 g | T/C [12]: 143% | Weight change [12]: 0.5 g | T/C [13]: 100% | Weight change [13]: 0.7 g | T/C [14]: 126% | Weight change [14]: -0.4 g | inhibition at 100 µM [15]: 44% | inhibition at 1000 µM [2]: 84%

NC(CSc1ccc(SCC(N)C(=O)O)c(O)c1O)C(=O)O (centres undefined)
inhibition at 1000 µM [1]: 30% | inhibition at 1000 µM [2]: 40%

NC(CSc1ccc(O)c(O)c1)C(=O)O (centres undefined)
inhibition at 100 µM [10]: 69% | inhibition at 1000 µM [1]: 81% | T/C [5]: 150% | Weight change [5]: -1 g | T/C [16]: 138% | Weight change [16]: 0.5 g | T/C [17]: 114% | Weight change [17]: -1.3 g | T/C [8]: 95% | Weight change [8]: -1.5 g | T/C [18]: 113% | Weight change [18]: 1.4 g | T/C [19]: 109% | Weight change [19]: 1.8 g | inhibition at 100 µM [15]: 71% | inhibition at 1000 µM [2]: 76%

NC(CSc1c(CC(N)C(=O)O)ccc(O)c1O)C(=O)O (centres undefined)
inhibition at 1000 µM [1]: 0% | inhibition at 1000 µM [2]: 35%

NC(CSc1ccc(O)cc1)C(=O)O (centres undefined)
inhibition at 1000 µM [1]: 5% | T/C [20]: 100% | Weight change [20]: 3 g | inhibition at 1000 µM [2]: 36%

NC(CSc1cc(CC(N)C(=O)O)c(SCC(N)C(=O)O)c(O)c1O)C(=O)O (centres undefined)
inhibition at 1000 µM [1]: 44% | inhibition at 1000 µM [2]: 56%

NC(CSc1cc(CC(N)C(=O)O)ccc1O)C(=O)O (centres undefined)
inhibition at 1000 µM [1]: 5% | inhibition at 1000 µM [2]: 7%

NC(CSc1cccc(O)c1O)C(=O)O (centres undefined)
inhibition at 1000 µM [1]: 32% | inhibition at 1000 µM [2]: 20%

Cl.Cl.NCCSc1cc(CCN)cc(O)c1O
inhibition at 1000 µM [1]: 83% | T/C [21]: 88% | Weight change [21]: -2.1 g | T/C [18]: 100% | Weight change [18]: 1.1 g | inhibition at 1000 µM [2]: 65% | inhibition at 100 µM [3]: 48% | inhibition at 100 µM [4]: 73%

NCCc1ccc(O)c(O)c1 [DOPAMINE]
inhibition at 1000 µM [1]: 30% | inhibition at 1000 µM [2]: 40%

N[C@@H](Cc1ccc(O)c(O)c1)C(=O)O [LEVODOPA]
inhibition at 1000 µM [1]: 6% | inhibition at 1000 µM [2]: 24%
